High-throughput results: PubChem BioAssay, The Scripps Research Institute Molecular Screening Center
CHRM4 antagonist – blocks acetylcholine activation of human M4 receptor. P08173. 360,000 tested, 0.73% active. CHO-hM4 cells, ACh EC80, Fluo-8 calcium fluorescence. inhibition, % at 3 µM;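 active = inhibition above its plate's cutoff, the mean inhibition of sample wells plus 3 SD, cut at about 27% in these data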
M5 ag – CHRM5 agonism in calcium assay | P08912 | CHO-K1 hM5 cells, Fluo-8 calcium fluorescence; 0% DMSO wells, 100% maximal acetylcholine response | activation, % at 3 µM | 360,000 tested, 0.19% active | AID 624037;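 active = activation above the run's mean over test compounds plus 3 SD, cut at about 23% in these data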;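 note: signal is peak over basal fluorescence ratio across the kinetic read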
Target sequence (P08912 whole entry, looked up): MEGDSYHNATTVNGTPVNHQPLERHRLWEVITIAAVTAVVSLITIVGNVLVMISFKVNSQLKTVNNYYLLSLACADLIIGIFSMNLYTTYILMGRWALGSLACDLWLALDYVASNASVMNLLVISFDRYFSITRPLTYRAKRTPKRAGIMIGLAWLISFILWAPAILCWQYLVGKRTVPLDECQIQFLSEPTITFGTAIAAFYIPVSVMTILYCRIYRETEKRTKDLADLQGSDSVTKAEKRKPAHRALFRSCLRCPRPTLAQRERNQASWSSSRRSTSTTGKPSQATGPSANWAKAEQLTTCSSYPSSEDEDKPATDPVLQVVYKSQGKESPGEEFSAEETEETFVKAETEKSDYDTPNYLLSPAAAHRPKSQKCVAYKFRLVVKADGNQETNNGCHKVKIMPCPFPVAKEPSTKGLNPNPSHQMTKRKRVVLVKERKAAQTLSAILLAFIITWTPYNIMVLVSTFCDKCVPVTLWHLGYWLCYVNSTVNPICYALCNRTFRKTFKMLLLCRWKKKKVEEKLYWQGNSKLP
CHRM4 PAM – potentiates acetylcholine response at human M4 receptor; P08173; CHO-K1 hM4/Gqi5, Fluo-8 calcium fluorescence, ACh EC20; 0% = ACh EC20, 100% = maximal ACh; activation, % at 3 µM; 360,000 tested, 0.4% active; AID 624126;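 active = activation above its plate's cutoff, the mean activation of sample wells plus 3 SD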
CHRM4 agonist – agonists of human muscarinic M4 receptor (CHRM4); P08173; CHO-K1 hM4/Gqi5, Fluo-8 calcium fluorescence; vehicle 0%, full acetylcholine response 100%; activation, % at 3 µM; 360,000 tested, 0.14% active; AID 624127;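 active = activation above the run mean over all test wells plus 3 SD, cut at about 32% in these data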;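 note: peak over basal fluorescence ratio per well then scaled between controls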
CHRM5 antagonist – CHRM5 antagonism in calcium assay | P08912 | CHO-hM5 cells, Fluo-8 calcium fluorescence, ACh EC80 | inhibition, % at 3 µM | 360,000 tested, 0.59% active | AID 624040;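 active = inhibition above a per-plate cutoff, the mean of that plate's test compounds plus 3 SD, cut at about 27% in these data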
CHRM5 PAM – positive allosteric modulators of human muscarinic M5 receptor. CHO-K1 hM5, Fluo-8 calcium, ACh EC20 PAM; 0% = ACh EC20, 100% = ACh EC100. activation, % at 3 µM. 360,000 tested, 0.3% active;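 active = activation above the run cutoff, the mean activation of all test compounds plus 3 SD, cut at about 18% in these data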
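System: CHO-K1 cell line with stable human muscarinic M5 receptor expression | Also added: EC20 acetylcholine as agonist stimulus | Compound: One concentration, 3 µM final (nominal) | Timing: Fluo-8 loading 80 min at 37 °C plus 30 min room temperature | Measured by: Fluo-8 calcium dye fluorescence, kinetic read | Read-out basis: % activation, ACh-normalized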
A number is an active result; . = inactive. Compounds with a hit are over-represented: about 1.8% of the library has one in this group of screens.

SMILES | CHRM4 antagonist | M5 ag | CHRM4 PAM | CHRM4 agonist | CHRM5 antagonist | CHRM5 PAM
CCC[N+]1(CC#CCC(c2ccccc2)c2ccccc2)CCCCC1 | 27.0 | . | . | . | . | .
CCC(C)(C(=O)Nc1ccc(OC)cc1)N(C)C(=O)Cn1nnnc1N (stereo not given) | . | . | . | . | . | 19.4
COC(=O)c1c(O)cc(C(C)(C)C)n(-c2ccc(F)cc2)c1=O | . | . | 37.2 | . | . | .
C[C@H]1CN([C@@H](C)CO)C(=O)c2cc(Br)cnc2O[C@@H]1CN(C)C(=O)Nc1ccc(C(F)(F)F)cc1 | . | . | . | . | . | .
O=C(NCc1ccccc1)C1CCC(=O)N(CCCN2CCCC2=O)C1 (stereo not given) | . | . | . | . | . | .
O=C(NCc1ccccc1)C(CCc1ccccc1)n1c(=O)c(-c2ccccc2)nc2ccccc21 (stereo not given) | . | . | . | . | . | 20.0
CC(=O)C1=C(C)NC(SCC(=O)c2ccc(F)cc2)=C(C#N)C1c1ccco1 (stereo not given) | . | . | 18.4 | . | . | .
Cc1cc(O)ccc1-c1cc(C(=O)NCc2ccc(F)cc2)[nH]n1 | . | 33 | . | . | . | .
Cc1ccc(S(=O)(=O)N2CCN(C(=O)[C@H](Cc3ccccc3)NC(=O)c3ccco3)CC2)cc1C | . | . | . | . | . | .
O=C(CN1CCN(Cc2ccc3c(c2)OCO3)CC1)Nc1ccc(N2CCOCC2)cc1 | . | . | . | . | . | .
CC1=CC(C)(C)N2C(=O)C(=O)c3cc(OC(=O)c4ccco4)cc1c32 | . | 36 | . | . | . | .
CCCSc1nc(NCc2ccco2)c2c3c(sc2n1)COC(C)(C)C3 | . | . | 43 | . | . | .
COc1ccc(CC2(CO)CCN(C(C)Cc3ccc(Cl)cc3)CC2)cc1 (stereo not given) | . | . | . | . | . | .
CCn1c(COc2ccccc2)nnc1SCC(=O)C(C)(C)C | . | . | 26 | . | . | .
CC(=O)Nc1cccc(-c2ccnc3c2CC(C)(C(=O)Nc2ccc(C(C)C)cc2)O3)c1 (stereo not given) | . | . | . | . | . | .
CCOC(=O)c1ccc(N2CCN(c3ccc(F)cc3)CC2)c(NC(=O)Nc2cccc(OC)c2)c1 | . | . | . | . | . | .
CCc1ccccc1NC(=O)c1onc(C)c1Cl | 55.1 | . | . | . | . | .
Cc1cc([N+](=O)[O-])nn1CCC(=O)Nc1nccs1 | . | . | . | . | . | 18.3
CC(Oc1ccc2c(-c3ccccc3)cc(=O)oc2c1)C(=O)O (stereo not given) | 27.0 | . | . | . | . | .
CCOC(=O)c1c(NC(=O)COC(=O)CCOc2ccc(C)cc2)sc(C(=O)N(C)C)c1C | . | . | . | . | . | 19.0
COc1ccccc1N=C1NC(=O)/C(=C/c2ccc(N(C)C)cc2)S1 | . | 51 | . | . | 36 | .
Cc1oc2c(CN3CCCCC3)c(O)ccc2c(=O)c1-c1ccc(Br)cc1 | 30 | . | . | . | . | .
Fc1ccc(-c2nc3ccc(Cl)cn3c2Cc2cccc(F)c2)cc1 | . | . | . | . | . | .
CC(=O)c1ccc(N2CCN(C(=O)C3(S(=O)(=O)c4ccc(Cl)cc4)CC3)CC2)cc1 | . | . | . | . | . | .
Cc1ccc(S(=O)(=O)N(C)C[C@@H]2OCc3cn(nn3)CCCC(=O)N([C@H](C)CO)C[C@H]2C)cc1 | . | . | . | . | . | .
SMILES | CHRM4 antagonist | M5 ag | CHRM4 PAM | CHRM4 agonist | CHRM5 antagonist | CHRM5 PAM
COc1cc(CN2C[C@@H](CO)O[C@@H](n3cnc4c(N(C)C(C)C)ncnc43)C2)cc(OC)c1OC | . | . | . | . | . | .
CC(C)C(O)(C#CCN1CCCCCC1)c1ccccc1 (stereo not given) | 54 | . | . | . | 60 | .
COc1ccc(N2CCOCC2)c(NC(=O)c2ccco2)c1 | . | . | . | . | . | .
CN(C)CCN(C(=O)c1ccc(C(=O)c2ccccc2)cc1)c1nc2cc3c(cc2s1)OCCO3 | . | . | . | . | . | .
CCCCCC(=O)N1C[C@H](n2cc(-c3ccc(F)cc3)nn2)[C@@H](O)C[C@@H]1c1ccc(Cl)cc1 | . | . | . | . | . | .
COc1ccc(C2(C)NC(=O)N(CC(=O)c3cc(C)n(C4CC4)c3C)C2=O)cc1 (stereo not given) | . | 42 | . | 35 | . | .
O=C(NC(Cc1ccccc1)C(=O)O)/C(=C/c1ccc(Br)cc1)NC(=O)c1ccc(Br)o1 (stereo not given) | . | . | 19 | . | . | .
COc1ccc(NC(=O)Nc2c(SC)nsc2SC)cc1 | . | . | . | . | . | .
O=C(NC(NC(=S)Nc1cccc(C(=O)O)c1)C(Cl)(Cl)Cl)OCc1ccccc1 (stereo not given) | . | . | . | . | . | .
COC(=O)c1cn(Cc2ccccc2C)nn1 | . | . | 22 | . | . | .
Oc1ccc(N=Nc2c(O)ccc3ccccc23)cc1 | . | . | 31 | . | . | .
Cc1cn([C@H]2C[C@H](O)[C@@H](COS(=O)(=O)O)O2)c(=O)[nH]c1=O | . | . | . | . | . | .
C[C@@H]1CN([C@@H](C)CO)C(=O)CCCn2nncc2CO[C@H]1CN(C)C(=O)NC1CCCCC1 | . | . | . | . | . | .
Cc1onc(-c2ccccc2)c1C(=O)Nc1nnc(N(C)Cc2ccccc2)s1 | . | . | 18 | . | . | .
CCOC(=O)C1(CCCc2ccccc2)CCN(C(=O)C(C)n2cncn2)CC1 (stereo not given) | . | . | . | . | . | .
CN(C)C(CNc1ccc(S(C)(=O)=O)cc1[N+](=O)[O-])Cc1ccccc1 (stereo not given) | . | . | . | . | . | .
Cc1ccc(OCCN2C(=O)C(=O)c3cc(C)ccc32)cc1 | . | . | . | . | . | .
CN1CCN(c2ccc(-c3cccc(NC(=O)COc4ccc(Cl)cc4Cl)c3)nn2)CC1 | . | . | . | . | . | .
COC(=O)C1(C(=O)OC)c2cc3c(cc2CN(S(=O)(=O)c2ccc(C)cc2)C1CC(C)=O)OCO3 (stereo not given) | . | . | . | . | . | .
CS(=O)(=O)N1CCN(C/C=C/c2ccccc2)CC1 | . | . | 19 | . | . | .
O=c1cc(-c2ccc(O)cc2)oc2ccc(O)cc12 | . | . | 42 | . | . | .
CC(Sc1nnc(C2CC2)n1-c1ccccc1)C(=O)N1CCNC1=O (stereo not given) | . | . | 22.9 | . | . | .
Cc1cc(C)c(NC(=S)NC(NC(=O)c2ccccc2)C(Cl)(Cl)Cl)c(C)c1 (stereo not given) | . | . | . | . | 27 | .
Cc1ccc(NS(=O)(=O)c2ccc(C(=O)N3CCC3)cc2)cc1 | . | . | . | . | . | .
CC(Sc1nnc(-c2cccnc2)o1)C(=O)NC1CCCCC1 (stereo not given) | . | . | . | . | . | .
COc1ccc(S(=O)(=O)N2CCSCC2)cc1C(N)=O | . | . | 14.1 | . | . | .
